Only a selection was taken, and hits are over-represented in it overall.
ABCB1 block = blocks JC-1 efflux by human ABCB1 transporter; P08183; CCRF-Adr cells, flow cytometry; inhibition, % at 6.6 µM; 190,000 tested, 0.067% active; in the data active = inhibition above about 40%;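 also: 0% = vehicle and 100% = reference inhibitor; higher value means more JC-1 retained so stronger ABCB1 efflux block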
Target sequence (P08183 whole entry, looked up): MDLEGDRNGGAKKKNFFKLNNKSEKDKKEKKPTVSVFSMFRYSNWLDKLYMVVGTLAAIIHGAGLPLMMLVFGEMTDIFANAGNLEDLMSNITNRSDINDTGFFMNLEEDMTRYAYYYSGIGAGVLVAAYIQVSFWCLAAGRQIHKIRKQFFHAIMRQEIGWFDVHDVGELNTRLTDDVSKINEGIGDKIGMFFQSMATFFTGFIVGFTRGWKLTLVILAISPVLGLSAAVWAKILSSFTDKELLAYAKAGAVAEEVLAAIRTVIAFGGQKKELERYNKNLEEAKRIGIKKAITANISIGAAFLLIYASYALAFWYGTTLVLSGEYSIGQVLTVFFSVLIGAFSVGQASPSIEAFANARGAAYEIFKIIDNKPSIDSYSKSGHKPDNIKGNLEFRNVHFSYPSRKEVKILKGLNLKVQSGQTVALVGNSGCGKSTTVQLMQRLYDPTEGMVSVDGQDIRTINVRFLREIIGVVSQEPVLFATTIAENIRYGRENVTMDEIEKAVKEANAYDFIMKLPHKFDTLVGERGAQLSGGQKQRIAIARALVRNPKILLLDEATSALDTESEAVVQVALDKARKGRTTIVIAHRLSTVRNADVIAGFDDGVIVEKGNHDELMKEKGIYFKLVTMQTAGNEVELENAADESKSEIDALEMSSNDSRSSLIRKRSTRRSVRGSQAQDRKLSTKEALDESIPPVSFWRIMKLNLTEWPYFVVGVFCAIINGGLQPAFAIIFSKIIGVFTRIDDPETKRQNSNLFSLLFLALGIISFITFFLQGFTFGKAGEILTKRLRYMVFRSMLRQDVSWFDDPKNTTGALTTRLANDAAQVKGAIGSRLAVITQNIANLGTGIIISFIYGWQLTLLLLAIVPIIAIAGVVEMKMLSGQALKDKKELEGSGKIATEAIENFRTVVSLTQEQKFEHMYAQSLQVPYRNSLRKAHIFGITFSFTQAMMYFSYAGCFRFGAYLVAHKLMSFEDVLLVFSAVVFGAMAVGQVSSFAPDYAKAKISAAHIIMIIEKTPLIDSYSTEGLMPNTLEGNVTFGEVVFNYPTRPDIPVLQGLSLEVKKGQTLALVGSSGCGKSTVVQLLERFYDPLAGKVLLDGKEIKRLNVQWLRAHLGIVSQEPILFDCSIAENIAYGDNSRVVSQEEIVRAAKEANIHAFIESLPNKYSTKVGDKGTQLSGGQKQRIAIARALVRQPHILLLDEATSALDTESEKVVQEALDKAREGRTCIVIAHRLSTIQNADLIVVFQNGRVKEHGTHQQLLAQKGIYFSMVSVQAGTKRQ
ABCG2 inh = human ABCG2 inhibition, ABCB1 as counter-screen. IgMXP3 cells, JC-1 efflux, flow cytometry. inhibition, % at 6.6 µM. 190,000 tested, 0.1% active. AID 1325;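 active = inhibition above 80%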;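 also: 0% = DMSO and 100% = nicardipine control wells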
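Test system: IgMXP3 cells (ABCG2) mixed with DDAO far-red-labelled CCRF-Adr cells (ABCB1). Reagent: JC-1 transporter substrate. Compound dosing: single test compound dose, 6.6 µM final. Times: 10 min compound exposure, 25 °C. Detection: flow cytometry of retained JC-1 fluorescence. Read-out basis: efflux inhibition in percent versus controls. Controls: nicardipine and DMSO wells.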
PKD1 kinase inh = PKD1 (human) kinase inhibition. Q15139. PKD1 kinase fluorescence polarization assay. inhibition, % (test concentration not listed). 200,000 tested, 0.056% active
GSH fluor = compound fluoresces at 488/530 nm on GSH beads; AID 1776; fluorescence (KMESF) at 10 µM; GSH beads flow cytometry, compound fluorescence 488/530 nm; active compounds read high; 190,000 tested, 0.25% active; in the data active = fluorescence above about 89;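 also: glutathione beads carrying GST-tagged Bcl family fusion proteins plus one bare bead set; values are compound well signal with DMSO vehicle wells as background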
Avidin bead fluor = compound fluoresces at 488/530 nm on avidin beads; compound fluorescence 488/530 nm, flow cytometry; active compounds read high; fluorescence (KMESF) at 10 µM; 220,000 tested, 0.38% active; in the data active = fluorescence above about 47
Lmaj promast = reduces viability of Leishmania major promastigotes | resazurin fluorescence viability | inhibition, % at 10 µM | 200,000 tested, 9% active;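 also: promastigotes grown with compound for 44 hours at 28 °C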
* hit, by the source's call. Rule as the data show it, unless noted: active = inhibition above about 50%; inactive = the rest.

`Cc1sc2ncnc(SCC(=O)NC(=O)c3cccn3C)c2c1C` gave ABCB1 block 1, ABCG2 inh 13, PKD1 kinase inh -7, GSH fluor 17, Avidin bead fluor 14 and Lmaj promast 1.
For Cc1c(=O)n(OCc2c(F)cccc2F)c2ccccc2[n+]1[O-] the results were PKD1 kinase inh -9 and Lmaj promast -4.
For CCOc1ccc2nc(SCC(=O)c3ccccc3)sc2c1 the results were ABCB1 block 0, ABCG2 inh 2, PKD1 kinase inh -1, GSH fluor 263*, Avidin bead fluor 9 and Lmaj promast -3.
Screening COc1cc(C2NC(=O)NC(C)=C2[N+](=O)[O-])cc(OC)c1OC (configuration not stated) returned Avidin bead fluor 7.
`N#Cc1c(N)nc(Sc2ccc(Cl)cc2)c(C#N)c1-c1ccccc1Cl` gave Avidin bead fluor 7.
Screening Cc1cccc(C)c1NC(=O)CN(C)C(=O)/C=C/c1cccs1 returned ABCB1 block 0, ABCG2 inh 0, PKD1 kinase inh 2, GSH fluor 4, Avidin bead fluor 12 and Lmaj promast 52*.
Screening COc1ccc(Br)cc1S(=O)(=O)NCCN1CCOCC1 returned ABCB1 block 1, ABCG2 inh 4, PKD1 kinase inh -6, GSH fluor 11, Avidin bead fluor 10 and Lmaj promast 2.
Screening CCOc1cc(S(=O)(=O)Nc2cc(C)cc(C)c2)ccc1Cl returned ABCB1 block 1, ABCG2 inh 7, PKD1 kinase inh -2, GSH fluor 13, Avidin bead fluor 8 and Lmaj promast 96*.
`Cn1cc(CN2CCN(c3cnccn3)CC2)c(-c2cccc(Cl)c2)n1` gave ABCB1 block 3, ABCG2 inh 6, PKD1 kinase inh -2, GSH fluor 11, Avidin bead fluor 4 and Lmaj promast 27.
Screening Cc1ccc(C)c2[nH]c(=O)c(CN(Cc3cccs3)C(=S)NCc3ccco3)cc12 returned ABCB1 block 2, ABCG2 inh 7, PKD1 kinase inh 3, GSH fluor 15, Avidin bead fluor 10 and Lmaj promast 70*.
For C#CCNC(=O)C1=C[C@@H](C(C)(C)C)C[C@@H](OCc2ccc(CO)cc2)O1 the results were ABCB1 block 2, ABCG2 inh 9, PKD1 kinase inh 8, GSH fluor 19, Avidin bead fluor 0 and Lmaj promast 98*.
Cc1cc(C)c(C)c(OCCCn2ccnc2)c1 was read as ABCB1 block 1, ABCG2 inh 6, PKD1 kinase inh -9, GSH fluor 30, Avidin bead fluor 9 and Lmaj promast 82*.
N#C/C(=C/c1ccncc1)c1nc2ccccc2s1 was read as ABCB1 block 0, ABCG2 inh 3, PKD1 kinase inh 5, GSH fluor 11, Avidin bead fluor 20 and Lmaj promast 3.
For CCc1cccc(CC)c1NC(=O)COC(=O)CC1c2ccccc2CCN1S(=O)(=O)c1ccc(F)cc1 (configuration not stated) the results were ABCB1 block 3, ABCG2 inh 5, PKD1 kinase inh -11, GSH fluor 7, Avidin bead fluor 13 and Lmaj promast 98*.
`CCNC(=S)Nc1cc(Cl)ccc1Oc1ccccc1` gave ABCB1 block 0, ABCG2 inh 13, PKD1 kinase inh -12, GSH fluor 3, Avidin bead fluor 13 and Lmaj promast 67*.
`CCOc1ccc(NC(=S)N(C)C)cc1` gave Avidin bead fluor 3.
C=CCN1C(=O)C(O)(CC(=O)c2ccco2)c2cc(Br)ccc21 (configuration not stated) was read as ABCB1 block 1, ABCG2 inh 2, PKD1 kinase inh -3, GSH fluor 15, Avidin bead fluor 9 and Lmaj promast 14.
Screening COc1cccc(/C=N/NC(=O)c2cc(-c3cccn3C)n[nH]2)c1O returned ABCB1 block -2, ABCG2 inh -2, PKD1 kinase inh -7, GSH fluor 10, Avidin bead fluor 21 and Lmaj promast 98*.
COCc1cc(CN2CCCC(C(=O)c3cccc(C(F)(F)F)c3)C2)ccc1OC (configuration not stated) was read as ABCB1 block 5, ABCG2 inh 8, PKD1 kinase inh -2, GSH fluor 15, Avidin bead fluor 1 and Lmaj promast 92*.
For O=C(CC(Nc1ccc(F)cc1)C(=O)OCC(=O)c1cccs1)c1ccccc1 (configuration not stated) the results were ABCB1 block 0, ABCG2 inh 1, PKD1 kinase inh -3, GSH fluor 11, Avidin bead fluor 10 and Lmaj promast 6.
`Cc1ccc(Cn2nnnc2CN2CCC(O)(c3cccnc3)CC2)cc1` gave ABCB1 block 0, ABCG2 inh 1, PKD1 kinase inh -4, GSH fluor 13, Avidin bead fluor 8 and Lmaj promast 53*.
CCN(CC)S(=O)(=O)c1ccc(Cl)c(NC(=O)COc2ccc3c(C)cc(=O)oc3c2)c1 was read as ABCB1 block 0, ABCG2 inh 0, PKD1 kinase inh -3, GSH fluor 13, Avidin bead fluor 2 and Lmaj promast -5.
For O=C(Nc1ccc(C(=O)Oc2ccccc2)c(O)c1)c1ccco1 the results were ABCB1 block 2, ABCG2 inh 22, PKD1 kinase inh -4, GSH fluor 17, Avidin bead fluor 11 and Lmaj promast 55*.
Screening CC1(C)CC(=O)C(Br)=C(O)C1 returned ABCB1 block 0, ABCG2 inh 15, PKD1 kinase inh -5, GSH fluor 16, Avidin bead fluor 11 and Lmaj promast -7.
`CCOC(=O)C1CCCN(Cc2nc(N)nc(Nc3ccc(Cl)cc3)n2)C1` (configuration not stated) gave ABCB1 block 0, ABCG2 inh 5, PKD1 kinase inh -1, GSH fluor 25, Avidin bead fluor 14 and Lmaj promast 71*.
`O=C(COC(=O)c1cccnc1Cl)Nc1nc(-c2ccccc2)cs1` gave ABCB1 block 0, ABCG2 inh 17, PKD1 kinase inh 1, GSH fluor 15, Avidin bead fluor 7 and Lmaj promast 3.
`Cc1cc(C)c(S(=O)(=O)N2CCCOC2CNC(=O)C(=O)NCc2ccncc2)c(C)c1` (configuration not stated) gave ABCB1 block 1, ABCG2 inh 2, PKD1 kinase inh 5, GSH fluor 10, Avidin bead fluor 3 and Lmaj promast 7.
